Data published in the RNAGym collection of RNA variant scans (doi:10.1126/science.aae0568).
Variants at the floor of the assay were thinned out.

B1: tRNA (parent)
chain: GUUCCGUUGGCGUAAUGGUAACGCGUCUCCCUCCUAAGGAGAAGACUGCGGGUUCGAGUCCCGUACGGAACG

Variants of: B1
Assay: yeast fitness relative to wild type (ratio to wild type); higher = fitter; tRNA-Arg(CCU), competitive growth, 37 C, YPD
How it was run: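 Amplicons of the tRNA-Arg(CCU) gene were sequenced, 100-nucleotide paired-end, from the start population and from each end population of a pooled yeast competition. The competition, in six parallel replicates, lasted 24 hours in YPD at 37°C. Fitness relative to wild type was calculated from changes in genotype frequencies. Genotypes had to have ≥ 100 starting reads, and estimates < 0.5 were set to 0.5.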

Going from U3C C24G C49U C55G G58A to U3C C55G U64A, the yeast fitness falls from 0.576 to 0.563.

First: U3C C22U C66U
Second: U3C C22A U47A A70G
The yeast fitness of the first is higher: 0.552 for the first, at most 0.5 for the second.

Compared with U3C C31U G58C, U3C C27U U35C is lower in yeast fitness: 0.712 for the first, 0.626 for the second.

Compared with U3C C29G C33A, U3C C22G A70C is higher in yeast fitness: at most 0.5 for the first, 0.679 for the second.

First: U3C C22U G48A
Second: U3C G9A A57C
The yeast fitness of the first is higher: 0.955 for the first, 0.584 for the second.

Compared with U3C C4U C30U A57G, U3C C24U G56A is higher in yeast fitness: at most 0.5 for the first, 0.757 for the second.

First: U3C C11U U16C C30G C31G A37U
Second: U3C C33A C61G
The yeast fitness of the first is lower: at most 0.5 for the first, 0.731 for the second.

First: U3C C30A
Second: U3C C30G A42C
The yeast fitness of the first is higher: 1.06 for the first, at most 0.5 for the second.

U3C C55U C61A and U3C C24U A36C G63A cannot be ordered by yeast fitness: at most 0.5 for the first, at most 0.5 for the second.

Compared with U3C C11A G25A C46G A57U, U3C C30G U64A A70C is lower in yeast fitness: 0.504 for the first, at most 0.5 for the second.

U3C C5U G68A and U3C C31U G50A G58C C66U cannot be ordered by yeast fitness: at most 0.5 for the first, at most 0.5 for the second.

Going from U3C C24U A40G C46A to U3C C49G G63C, the yeast fitness falls from 0.702 to 0.617.

Compared with U3C C30A C31U, U3C G6A G18C C30U C31U A65U is lower in yeast fitness: 0.747 for the first, at most 0.5 for the second.

Compared with U3C C29U G58C, U3C C46A G48A is higher in yeast fitness: 0.58 for the first, 0.877 for the second.

Going from U3C C62A to U3C A40U A69U, the yeast fitness falls from 0.865 to 0.755.

Going from U3C G6C U7G C24G C27A U28A G41A to U3C C11G C24G U54G, the yeast fitness falls from 0.618 to at most 0.5.

Compared with U3C C22G, U3C C33U is lower in yeast fitness: 0.859 for the first, 0.803 for the second.

Going from U3C C30G A43C to U3C C5U U26A G63A, the yeast fitness falls from 0.548 to at most 0.5.

Going from U3C C27U A42G G67A to U3C C55U, the yeast fitness rises from at most 0.5 to 0.687.

First: U3C C55A
Second: U3C G6A G18C C30U C31U G48A C55G A65U
The yeast fitness of the first is higher: 0.687 for the first, at most 0.5 for the second.

Going from U3C C31U A65C to U3C C31U A45U, the yeast fitness falls from 0.791 to 0.718.

Going from U3C C11U G56A to U3C G6A U54C C61G, the yeast fitness falls from 0.742 to at most 0.5.

U3C C11G A57G and U3C C30A C31G C49A C60U G67A cannot be ordered by yeast fitness: at most 0.5 for the first, at most 0.5 for the second.

Compared with U3C C4G A15U C33A G52C, U3C C22G G67U is higher in yeast fitness: at most 0.5 for the first, 0.538 for the second.

U3C G10A G23A C62G G67A and U3C C30U C55U G58A cannot be ordered by yeast fitness: at most 0.5 for the first, at most 0.5 for the second.

Compared with U3C A45U U64C, U3C G9A G48C is higher in yeast fitness: 0.709 for the first, 0.784 for the second.

U3C C22G G52C G67C and U3C C30U A42G G58C cannot be ordered by yeast fitness: at most 0.5 for the first, at most 0.5 for the second.

First: U3C C11U A36C A65C C66U
Second: U3C C29G C30G C49A G56C C61U
The yeast fitness of the first is lower: at most 0.5 for the first, 0.789 for the second.

Going from U3C C4U C60A C66G to U3C A45G, the yeast fitness rises from at most 0.5 to 0.903.

First: U3C G10A C22A C24G
Second: U3C G6C C46A
The yeast fitness of the first is lower: at most 0.5 for the first, 0.645 for the second.

Going from U3C C27U C62U to U3C G9A A21G A40G G56A U64C, the yeast fitness falls from 0.617 to at most 0.5.

Compared with U3C C4G A42G A45U C66U, U3C C5G C11G C66U is lower in yeast fitness: 0.53 for the first, at most 0.5 for the second.

First: U3C C30U A37G C61A
Second: U3C C11U
The yeast fitness of the first is lower: at most 0.5 for the first, 1.06 for the second.

Compared with U3C C22G C27G C31G C61G A69U, U3C C11U C27G G52A is lower in yeast fitness: 0.615 for the first, at most 0.5 for the second.

Going from U3C C5G G38A to U3C C4G A42G, the yeast fitness rises from at most 0.5 to 0.57.

Going from U3C C46A A70C to U3C C49G A65U, the yeast fitness falls from 1.12 to 0.658.

U3C C5A C34U U35A C49A U54A and U3C C30A U35C G39A A42C A43G C46U A65C cannot be ordered by yeast fitness: at most 0.5 for the first, at most 0.5 for the second.

Going from U3C C30U G44A to U3C C11A U32G C61A C62A, the yeast fitness rises from 0.566 to 0.587.

First: U3C A40U G44C
Second: U3C C31U C34U U35A U53A G58A G68A
The yeast fitness of the first is higher: 0.625 for the first, at most 0.5 for the second.

Going from U3C C34G C49A G50A to U3C C4U A15G U26A U32A, the yeast fitness rises from at most 0.5 to 0.571.

Going from U3C C27U C46G to U3C C11A C27G C33A A43C C46A C62A C66U, the yeast fitness falls from 0.789 to at most 0.5.

Going from U3C C33G A69C to U3C C4U U64A, the yeast fitness falls from 0.621 to 0.617.

First: U3C C31U C49G
Second: U3C A43C A69C
The yeast fitness of the first is lower: 0.755 for the first, 0.762 for the second.

First: U3C C27G C33A C66G G67C
Second: U3C C34A G44A G52A C55U
The yeast fitness of the first is lower: at most 0.5 for the first, 0.562 for the second.

U3C C29U C33A A40C and U3C A40G C46A C62G A69U cannot be ordered by yeast fitness: at most 0.5 for the first, at most 0.5 for the second.

Going from U3C C24U C29G C49U to U3C C29U C30G G39C C60A, the yeast fitness falls from 0.618 to at most 0.5.

First: U3C G9C C11U U19C C30G A43C
Second: U3C C34G A57C
The yeast fitness of the first is lower: at most 0.5 for the first, 0.715 for the second.

Going from U3C G9A U28G to U3C A65G, the yeast fitness rises from 0.59 to 0.887.

First: U3C C5G C34A A37U G44A G51A C55A
Second: U3C A57G
The yeast fitness of the first is lower: at most 0.5 for the first, 0.714 for the second.

Going from U3C C11A C27G C33A A43C C46A to U3C C11A C24U A42G, the yeast fitness falls from 0.687 to 0.638.

First: U3C A40U C49A A70U
Second: U3C C46G A69C
The yeast fitness of the first is lower: at most 0.5 for the first, 0.625 for the second.

First: U3C G10A G52A U54C G56A G58A
Second: U3C C11U A65G
The yeast fitness of the first is lower: at most 0.5 for the first, 0.732 for the second.

U3C C11U C22A C29G C33U U64C A70C and U3C C11U C29U G67A A70U cannot be ordered by yeast fitness: at most 0.5 for the first, at most 0.5 for the second.

Compared with U3C C5G U28G C31U G51A U54A U59A, U3C C4U A21G C46A is higher in yeast fitness: at most 0.5 for the first, 0.628 for the second.

First: U3C A45C G48A
Second: U3C C55A C60A
The yeast fitness of the first is higher: 0.937 for the first, at most 0.5 for the second.

Compared with U3C C27U, U3C C11U U13C C24A A43C G50C C60G is lower in yeast fitness: 0.941 for the first, at most 0.5 for the second.

Going from U3C C11U G17C C22A C24G U28C C33A to U3C A70U, the yeast fitness rises from at most 0.5 to 1.01.

Compared with U3C C11U G12C, U3C C4G G12C is higher in yeast fitness: at most 0.5 for the first, 0.687 for the second.

First: U3C C4A A65C
Second: U3C C31U C46A
The yeast fitness of the first is lower: 0.62 for the first, 0.79 for the second.

First: U3C C46A G50A
Second: U3C C5G U19G C31A C46A
The yeast fitness of the first is higher: 0.731 for the first, 0.663 for the second.

U3C C24U C46U C62U and U3C C5G C11G G48A A69G cannot be ordered by yeast fitness: at most 0.5 for the first, at most 0.5 for the second.

First: U3C G9A C34G A42G C49G C62U A69C
Second: U3C C31U G68C
The yeast fitness of the first is lower: at most 0.5 for the first, 0.664 for the second.

U3C C4A G17A G41A C66U and U3C C31G U32C G38C C46G G48C cannot be ordered by yeast fitness: at most 0.5 for the first, at most 0.5 for the second.

U3C C5U C24U A42C A57U and U3C A45C C46G C49A A69U cannot be ordered by yeast fitness: at most 0.5 for the first, at most 0.5 for the second.

Going from U3C C24G G44A to U3C C49G, the yeast fitness rises from at most 0.5 to 0.943.

Compared with U3C C55U G58A, U3C G10C A20C G56C is higher in yeast fitness: 0.508 for the first, 0.577 for the second.

U3C G6C A14U G25A G38A U47A and U3C C5G A21U A42C cannot be ordered by yeast fitness: at most 0.5 for the first, at most 0.5 for the second.

U3C G6A C29G G58A and U3C C31G C34U G38A cannot be ordered by yeast fitness: at most 0.5 for the first, at most 0.5 for the second.

Compared with U3C C27A C62U, U3C C4G U28C A43C is lower in yeast fitness: 0.526 for the first, at most 0.5 for the second.

Compared with U3C C11U C61G A65C, U3C C62U A69C is higher in yeast fitness: at most 0.5 for the first, 0.756 for the second.

Going from U3C C4G U8G A42G C62G A65C to U3C C27U C46A G50A C62U, the yeast fitness rises from at most 0.5 to 0.595.

First: U3C C5A
Second: U3C C11A A15C C24A C27A G41C
The yeast fitness of the first is higher: 0.89 for the first, at most 0.5 for the second.

Compared with U3C G6C A14U G25A G38A U47A C60G, U3C C31U G39A G44A C61U is lower in yeast fitness: 0.558 for the first, at most 0.5 for the second.

First: U3C C61U U64C
Second: U3C A45C G67A
The yeast fitness of the first is higher: 0.72 for the first, at most 0.5 for the second.

Going from U3C C31A A42G A43G G68C to U3C C4U U35C A70U, the yeast fitness rises from at most 0.5 to 0.544.

U3C G10A C46U U47A U54C and U3C G6A U16C G17A cannot be ordered by yeast fitness: at most 0.5 for the first, at most 0.5 for the second.

First: U3C C11A C33U C49A
Second: U3C C27G C30U G67A
The yeast fitness of the first is lower: at most 0.5 for the first, 0.554 for the second.

U3C C5A G17A A42G U64A and U3C C22G C27A C49U cannot be ordered by yeast fitness: at most 0.5 for the first, at most 0.5 for the second.

Compared with U3C C27U C31U, U3C C27G C49A is lower in yeast fitness: 0.787 for the first, at most 0.5 for the second.

U3C G6C G38C C46A and U3C C27U G48A C55A G63A cannot be ordered by yeast fitness: at most 0.5 for the first, at most 0.5 for the second.

U3C C34U G41C C49U G58A U64A and U3C C22U G23A cannot be ordered by yeast fitness: at most 0.5 for the first, at most 0.5 for the second.

Going from U3C C24A A43G G52A G58A to U3C C4U, the yeast fitness rises from at most 0.5 to 1.01.

Going from U3C C31U C62U to U3C C31U U54A, the yeast fitness falls from 0.804 to 0.583.

U3C G6A G23C C49G U53G A57G gave a yeast fitness of at most 0.5.
